Test system: MS2 coat protein
Experiment: apparent Kd, MS2 coat protein; higher = weaker binding; RNA-MaP array; theophylline 2 mM where present
How it was run: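 The titrant was SNAP-549-labelled MS2 coat protein, run from 0.7 or 1.5 nM in doubling steps to 3 µM. It was applied to designs transcribed by stalled E. coli RNA polymerase on Illumina sequencing-chip clusters, without ligand first and then with constant ligand, in 100 mM Tris-HCl pH 7.5, 80 mM KCl, 4 mM MgCl2, BSA, DTT, yeast tRNA and Tween-20. The apparent Kd is the median of filtered per-cluster binding-curve fits, with green signal normalised to red-channel RNA signal and control-cluster median Fmax.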

[1] = designed as: OFF switch for theophylline, no ligand
[2] = ligand present: theophylline, designed as: OFF switch for theophylline
[3] = designed as: ON switch for theophylline, no ligand
[4] = ligand present: theophylline, designed as: ON switch for theophylline

Sequence	apparent Kd [1] [nM]	apparent Kd [2] [nM]	apparent Kd [3] [nM]	apparent Kd [4] [nM]
UGACAUUGCUCAGAUACCAGACAUGAGGAUCACCCAUGUACCAAGAGUACAAAUUAAAAUGUCCCUUGGCAGCUGAGCAAUGUCU	19.6	483		
AGCGACAUGCGUGAUACCAGCUACAUGAGGAUCACCCAUGUCAGUAGGAAACUGCUGUGUAGCCCUUGGCAGCACAGUGCAUGUC	34.9	38.6		
AGACAUGAGGAUCACCCAUGUAGUAUGGAUACCAGAUCCAGAUUUAUCCCUUGGCAGCUGUGGUACAGCGAUGGAUCGCUCCUAG	23.4	27.8		
AAUAACAUGAGGAUCACCCAUGUAAAAGAUACCAGAGUGAUGAUCCUCCCUUGGCAGCUUAAAACGCUAUUGAUUACAAUAGCGA			54.9	119
AUUAAUAGUUGUGAUACCAGACGAACAUGAGGAUCACCCAUGUAACUUUUAGGUGUUGUAGUCCCUUGGCAGCACUAUUUAGUUA			42.7	35.3
GCACCAGGUACGGAUACCAGCUGCCAUAGUUACAUGAGGAUCACCCAUGUGAUCUAUUGUAGCCCUUGGCAGCUGUACCUGGUGC			104	92.4
GUGUUUGUGUGAGAUACCAGUGAGGCCACAUGAGGAUCACCCAUGUCCCUCACUCCGGCCCACCCUUGGCAGCUCUUAUAGUAGU	9.39	38.4		
AAUAAGCAGCUGCAAGGUGAUCCUGCAGAUACCAGCUAGGAAACUAGCCCUUGGCAGCUGCAACAUGAGGAUCACCCAUGUAAUA	34.8	85.3		
UUUACAUGAGGAUCACCCAUGUGCCAUGAUACCAGACAUGAAAAUGUCCCUUGGCAGCAUGAAAGAUCCACGUCGGAAACGACGG			176	308
AUUUUUCUAUCAGAUACCAGACAAUUUUAGACAUGAGGAUCACCCAUGUAUAGGGUGUUCGUCCCUUGGCAGCUGUUAAGUUUAA			190	205
UCGCAUUGCUGCGAUACCAGACAUGAGGAUCACCCAUGUACCAAGGUACGAAAAUAACAUGUCCCUUGGCAGCGCAGCAAUGCGU	12.8	322		
ACCAUGUAAUCAGAUACCAGACAUCUUUUAAAUCAUAUUACAUGAGGAUCACCCAUGUUGGUCCCUUGGCAGCUGAAAUAUUUUU			205	46.4
UAAAACAUGAGGAUCACCCAUGUAUUUGAUACCAGAGUGAUGAUCCUCCCUUGGCAGCAAAUAACGCAUUGAUUACAAUGCGAAA			42.8	143
UCGCAUUGCUCAGAUACCAGACAUGAGGAUCACCCAUGUACCAAGGUAACCGAAAGGCAUGUCCCUUGGCAGCUGAGCAAUGCGU	12.1	225		
AAGGGUGAGUCUCUAAUCCGUUUGACGGAUACCAGCGAGAGAUAUCGCCCUUGGCAGCCGACGACAUGAGGAUCACCCAUGUAAA	14.7	17.2		
UUUGAUAGAACAGAUACCAGCGUGUUAUAAAACAUGAGGAUCACCCAUGUAGUGAUCAAGCGCCCUUGGCAGCUGGUUUGUUAGG			135	182
UGUAUGUGAUUUGAUACCAGACCAACUGGUAAAACAUGAGGAUCACCCAUGUAAACUUGGGUCCCUUGGCAGCAAAUCGCAUACU			80.5	10.9
CGGUUUGUGAUGGAUACCAGCAGAGAGAAUGUUUAUCCUGACAUGAGGAUCACCCAUGUGUGCCCUUGGCAGCUGUUGUGGGCUG	60	69		
UUUGAAAUAACAGAUACCAGCGUGUUAUAAAACAUGAGGAUCACCCAUGUAGUGAUCAAGCGCCCUUGGCAGCUGGUAUUUUAGG			85.4	196
AGCGCAGGUCCUGAUACCAGUGACAUGAGGAUCACCCAUGUCCGAUGGGCCUGCCUCUGACACCCUUGGCAGCAGGGCUUGUGCU	23.7	29.8		
UCCACAUGAGGAUCACCCAUGUAAUCAGAUACCAGUGACGAAAGUCACCCUUGGCAGCUGAUUACUUUAGUUCGAGGGUGUUUGA	102	202		
GGGCCUGUAAGCAGACCCACAGCGGGUGAUACCAGCAAUAAAACUUGCCCUUGGCAGCACACAGCUACAUGAGGAUCACCCAUGU			43.2	83.2
UCGCUCGCAGAAAUGCGAGCGAGUUGCGAUACCAGCCCGGAAACGGGCCCUUGGCAGCGCACAUGAGGAUCACCCAUGUCAUGUU	17.4	23.8		
GAUCCUCAUACGGAUACCAGCGAAUAACAUGAGGAUCACCCAUGUAAUAAAGAAAAUAAAUGCCCUUGGCAGCCGAAUAGAUAGU			166	69.4
ACGACGCAUACAGAUACCAGUAGCCGAGAAACAUGAGGAUCACCCAUGUCGAGCGACAACUGCCCUUGGCAGCUGUAUGCGUCAG			8.49	8.34
GAGGGUGGGUCUCUAAUCCGUUUGACGGAUACCAGCGAGAGAUAUCGCCCUUGGCAGCCGACGACAUGAGGAUCACCCAUGUAAA	15.6	101		
ACAUGAGGAUCACCCAUGUUCCUCUUUGAUACCAGUGAGUUGUUUCGCCCUUGGCAGCGAGUGUUUGUUUUUUUGUUUUGUUUGG	215	288		

Sequence	apparent Kd [1] [nM]	apparent Kd [2] [nM]	apparent Kd [3] [nM]	apparent Kd [4] [nM]
GAUGAACUAUUUGAUACCAGACUACAUGAGGAUCACCCAUGUGUGUUUAUACUUCAGUCAGUCCCUUGGCAGCAAAUAGUUUAUC	147	306		
AUCUCAUAGAGUGAUACCAGACUACAUGAGGAUCACCCAUGUUACAUUUAAAUAUCAUUUGUCCCUUGGCAGCACAUUAAGUACA	24.3	15.2		
UCACGAGGCCUGGAUACCAGCGACAUGAGGAUCACCCAUGUAUGAGGAUCAGCCAUGUUAUGCCCUUGGCAGCCACGAAGGUCAU	14.6	94.5		
CAUGUUGUUGAAGAUACCAGAUUCUGAACGUUCACAUGAGGAUCACCCAUGUAAGUCCGAGUCCCUUGGCAGCUUAUACAGGUGG			53	14.7
UUUUUUAACAUGGCGUAUCGGAAAACCGAUACCAGUACAGAAAUGUACCCUUGGCAGCGGCGUUUUACAUGAGGAUCACCCAUGU	29.4	193		
UAAAACAUGAGGAUCACCCAUGUAAUUGAUACCAGAGUGAUGAUCCUCCCUUGGCAGCAAAUAACGCAUUGAUUACAAUGCGAAA			42.7	215
CGUACAUGAGGAUCACCCAUGUAGAGUGAUACCAGUCUACCUAGUGACCCUUGGCAGCACAUCGAUGGCAUCGGUGAUGCCGUUU			87.3	83.3
CAAACAUGAGGAUCACCCAUGUAAUCAGAUACCAGUGACGAAAGUCACCCUUGGCAGCUGAUUACUUUAGUUCUAAGGUGUUUGA	92.6	56.6		
AUGGUAGGACAGCACAUAUAAGCUUGUGAUACCAGCUAGAAAACUAGCCCUUGGCAGCACAUUACAUGAGGAUCACCCAUGUCCC	51	75.7		
GUUAUGGACCUGGAUACCAGCUGGUACAAGGGCGGUCUACAUGAGGAUCACCCAUGUGUCAGCCCUUGGCAGCCAGCAACCGGCA	9.28	11.8		
UGGUACAUGAGGAUCACCCAUGUUCCAGAUACCAGACUCCCGGUGGUCCCUUGGCAGCUGGUGGUACAUGAGGAUCACCCAUGUG	30.4	49.9		
AUAAGGUAUCUGCUAUCCUCAUGAGCAGAUACCAGCUAGGAAACUAGCCCUUGGCAGCUGCAACAUGAGGAUCACCCAUGUAAUA	409	92.3		
GAACAUGAGGAUCACCCAUGUAAAACAGAUACCAGUGAUAUAAUACACCCUUGGCAGCUGUAGCUGAAUAAUAAUUCCCUCAAGC			15.5	18.4
AUAACAUGAGGAUCACCCAUGUAAGCAGAUACCAGCUAGGAAACUAGCCCUUGGCAGCUGCAUAGUGAUCCAUAUAUCUGCUAAU	53.6	42.8		
AACAGGGCUCGCACGAAGCCCUAAGGUGAUACCAGCACAUGUAAGUGCCCUUGGCAGCACGGUACAUGAGGAUCACCCAUGUAGA			64.3	255
UACAUGAGGAUCACCCAUGUAUGAAUGGAUACCAGAUAAAAUAAGGUCCCUUGGCAGCUAGUGAAUCGAGGGUGGGUAUCAUGUU	10.5	11.2		
AGCGAUAUGCAUGAUACCAGCUACAUGAGGAUCACCCAUGUGCGUCAGUAAUGACUGUGUAGCCCUUGGCAGCAUAGAGCAUGUA	37.6	70.4		
CAAUAAGUAACUGAUACCAGUGUACUGACAUGAGGAUCACCCAUGUUGGGUUUUGUUGUACACCCUUGGCAGCAGAAUCUUAUUG	60.3	80.7		
ACAAGUCCUCAUGAUACCAGCGAUGAGACAUAGUCUCAACAUGAGGAUCACCCAUGUAUUCGCCCUUGGCAGCAUACGGUUUUUG			301	28.5
UACAUGAGGAUCACCCAUGUAUGAAUAGAUACCAGAUAAAAUAAGGUCCCUUGGCAGCUAGUGAAUAAAGGGUGGGUAAAAUAAU	9.22	9.51		
CUCCGAGGCUAUACUAUCCGCCUCUGUGAUACCAGAAUACCUAUAUUCCCUUGGCAGCAUCACAUGAGGAUCACCCAUGUGCCAU				15.1
AUAAUGGGUAUCGGAUUAUCAUGAUAUGAUACCAGAUACUUAGAUAUCCCUUGGCAGCAUGAGGACAUGAGGAUCACCCAUGUAU	35	61.8		
ACGACGCAUAGUGAUACCAGUACAACAUGAGGAUCACCCAUGUCACAUAUGUUGUAAUAGUGCCCUUGGCAGCACUAUGCGUCAG			155	17.6
AAACUGGGUGUAAAAUAAAUAAUCACUGAUACCAGACUAUAGUAUGUCCCUUGGCAGCAGAAACAUGAGGAUCACCCAUGUAAUA	21.7	21.3		
UACAUGAGGAUCACCCAUGUAUAGAGGGAUACCAGUGUCAGUGAGCACCCUUGGCAGCCCGCGAACAAUGGGUGCGCUAAAUAGU	30.4	56.9		
AGACAUGAGGAUCACCCAUGUAGUACGGAUACCAGAUCCAGAUGCGUCCCUUGGCAGCUGUAGUACAGCGUUACAUCGCUCAUAG	37.9	70.7		

Reference: the EternaBench riboswitch data
